Source: PubChem BioAssay (several laboratories)
UPR XBP1 act = activators of adaptive arm of unfolded protein response (XBP1); CHO-XBP1 luciferase reporter, IRE1-XBP1 UPR activation, luminescence; percent of tunicamycin response, DMSO as zero; activation, % at 20 µM; 330,000 tested, 0.33% active; AID 463104;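 active means versus positive control, 20 µM dose yields 30% or more activation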;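 further: 100% = tunicamycin at 10 µg/mL and 0% = DMSO only wells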
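Material – CHO cell line with stable XBP1 luciferase reporter · Buffer or medium – F12 plus 10% FBS · Compound – single point, 20 µM final compound, 1% DMSO · Schedule – 16-18 h cell attachment at 37 °C, then 6 h compound exposure · Signal – Steady-Glo luminescence read · Benchmarks – high control tunicamycin 10 µg/mL final, low control DMSO vehicle only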
T cruzi repl = blocks replication of Trypanosoma cruzi | inhibition, % (test concentration not listed) | AID 1885 | 300,000 tested, 1.4% active | T. cruzi beta-gal in NIH3T3, luminescence, 90 h;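 active means mean inhibition across valid replicates above about 55%, limit read from the data; inconclusive means mean below that limit but half or more replicates reach it; inactive means mean below it, under half of replicates reach it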;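 further: signal also drops with host cell toxicity which is not excluded here; 0% = plate median of DMSO wells and 100% = zero luminescence signal; higher percent means less beta-gal luminescence so fewer parasites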
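System: Mouse NIH/3T3 fibroblasts infected with β-gal-expressing T. cruzi Tulahuen C4 | Quantity: NIH/3T3 cells, 5,000 per well | Reagent: 5000 reporter trypomastigotes per well | Dosing: Compound pinned at 50 nL/well, DMSO | Schedule: 3 h host attachment, then at least 90 h co-culture | Detection: GalScreen luminescence, 60 min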
Mdm2-MdmX inh = inhibitors of human Mdm2/MdmX interaction; O15151+Q00987; SaOS-2 split-luciferase Mdm2/MdmX complementation, luminescence; inhibition, % at 8 µM; 330,000 tested, 3% active;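 active means inhibition of at least 50% at 8 µM in the primary screen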
Beta apoptosis = blocks beta cell apoptosis; INS-1E cytokine-induced death, ATP luminescence, 48 h; percent of positive-control rescue, neutral wells zero; protection from apoptosis, % (concentration not given with the values); 300,000 tested, 0.8% active; AID 435005;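 active means Every replicate reaches about 75%, or at least half do and their mean reaches it too, limit read from the data; inconclusive means At least half of replicates reach the limit but their mean does not; inactive means Under half of replicates reach the limit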;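 further: 0% = cytokine-treated negative control wells and 100% = positive control rescue; higher means more ATP so stronger rescue from cytokine killing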
CSC inhib = cancer stem cell inhibition. cancer stem cell-like cells viability, luminescence. 300,000 tested, 1.1% active. inhibition, % at 7.5 µM. AID 2717; in the data active means inhibition above about 75%; inconclusive means no clear call, values can overlap the other calls; tested in HMLE shEcad cells
UPR CHOP act = apoptotic UPR (CHOP) activation | CHO-CHOP luciferase reporter, luminescence; percent of tunicamycin response over DMSO baseline | AID 449763 | activation, % at 10 µM | 330,000 tested, 0.34% active;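 active means at 10 µM dose, activation of 40% or more, normalized to positive control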;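 further: 100% = tunicamycin at 10 µg/mL and 0% = DMSO alone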
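System: CHO CHOP reporter cells. Amount: 500 cells per well. Buffer or medium: F12 medium, 10% FBS. Compound dosing: one dose, 10 µM in 0.5% DMSO. Incubation: 6 h compound exposure at 37 °C after overnight seeding. Technique: Steady-Glo luciferase luminescence. Benchmarks: tunicamycin and DMSO controls.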
Mdm2-MdmX conf = confirmation of human Mdm2/MdmX interaction inhibitors | shares compounds with Mdm2-MdmX inh | Mdm2-MdmX binding, luminescent assay | inhibition, % at 8 µM | 10,000 tested, 55% active; in the data active means inhibition above about 40%
Full FLuc ctr = counter-screen for Mdm2/MdmX inhibitors: full-length luciferase; 6,200 tested, 77% active; inhibition, % at 8 µM; SaOS-2 full-length luciferase counterscreen, luminescence; AID 504607; shares compounds with Mdm2-MdmX inh;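 active means mean inhibition at 8 µM reaching about 37%, which flags the compound as non-specific, limit read from the data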;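 further: p53-null SaOS-2 cells with luciferase driven by a doxycycline-inducible promoter; compound on cells about two nights before reading with doxycycline added after day one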
Active calls of the source: *; u = inconclusive; x = no result given. The list is not random: actives were taken first. Their share in the collection is about 5%.

SMILES	UPR XBP1 act	T cruzi repl	Mdm2-MdmX inh	Beta apoptosis	CSC inhib	UPR CHOP act	Mdm2-MdmX conf	Full FLuc ctr
CC(Oc1cccc(Br)c1)C(=O)NNC(=O)c1ccccn1 (stereo not drawn)	2	x	72*	54	38	8	61*	36
CCOc1ccc(OCC)c(NC(=O)CN2CCN(c3cccc(C)c3)C(C)C2)c1 (stereo not drawn)	1	44	53*	18	-16	1	64*	46*
COC(=O)c1ccc2nc(NC(=O)CCS(=O)(=O)c3ccccc3)sc2c1	2	14	91*	-8	35	3	68*	27
CCOC(=O)c1[nH]c(C)c(C(=O)NCc2cccnc2)c1C	-1	-5	-49	-9	x	-3	x	x
Cc1ccsc1/C=N/NC(=O)Cc1ccc(Cl)cc1	0	-2	-9	-4	-6	-1	x	x
COc1ccc(/C=N/Nc2ncnc3c2[nH]c2ccc(C)cc23)c(OC)c1OC	6	13	77*	54	2	6	53*	10
Cc1ccc2nc(-c3ccc(-c4ccccn4)s3)cn2c1	2	4	-96	-12	-2	3	x	x
Cn1c2ccccc2c2c(C(=O)NCc3ccco3)cn(C3CCCCC3)c(=O)c21	-1	3	11	0	-2	1	x	x
COCc1ccc(CN2CCC(C(=O)Nc3cccc(-c4cscn4)c3)CC2)o1	-4	-5	20	-10	-5	0	x	x
O=C(Nc1cccc(-c2nc3ccccc3[nH]2)c1)c1cccc(NC(=O)c2ccco2)c1	-2	u	100*	56	99*	8	29	56*
Nc1c(S(=O)(=O)c2ccccc2)c2nc3ccccc3nc2n1/N=C/c1cccc(O)c1	2	43	67*	14	104*	4	15	x
Cn1c(SCC(=O)Nc2ccccc2)nc2c([nH]c3ccccc32)c1=O	24	-21	67*	19	8	-1	10	x
CC/C(=C(\c1ccccc1)c1ccc(OCCN(C)C)cc1)c1ccccc1	-1	8	58*	1	99*	3	22	x
CCC1CCCCN1C(=O)CCNS(=O)(=O)c1ccc2c(c1)oc(=O)n2C (stereo not drawn)	-5	-3	14	0	10	2	x	x
c1ccc2c(c1)CC1(CCCC1)n1nnnc1-2	-2	6	0	5	-18	-2	x	x
Cc1nc(NC(=O)CSc2nc3cccnc3n2Cc2ccccc2)sc1C	8	2	78*	48	x	0	20	x
CCOc1ccccc1/C=N/NC(=O)c1nnn(-c2nonc2N)c1CN1CCC(C)CC1	2	-17	-28	8	-8	1	x	x
O=C(c1ccc(Cl)c(S(=O)(=O)N2CCc3ccccc32)c1)N1CCN(c2ccccc2O)CC1	4	x	54*	-22	19	6	6	x
NC(=O)c1sc2nc3c(c(-c4cccs4)c2c1N)CCCCC3	0	19	85*	-32	-7	-2	88*	53*
Cc1cc(/C=N/Nc2nc(N)ncc2[N+](=O)[O-])c(C)n1-c1ccccc1F	-8	-6	74*	0	4	-10	84*	50*
O=[N+]([O-])c1ccc(Oc2cccc(Br)c2)c2ccncc12	-1	25	58*	3	22	0	18	x
CN(CC(=O)Nc1cccc(F)c1)C(=O)CCCn1c(=O)oc2ccccc21	1	-8	8	2	-1	0	x	x
CCC(=O)NC(NC(=S)Nc1cccc2cccnc12)C(Cl)(Cl)Cl (stereo not drawn)	-1	-15	-18	-5	-5	2	x	x
O=C(/C=C/c1ccccc1)NC(NC(=S)Nc1ccc(Cl)cc1Cl)C(Cl)(Cl)Cl (stereo not drawn)	6	78*	95*	27	110*	31	92*	23
CCOc1ccc(OCCC(=O)N(CC)CC(=O)NCc2ccc(Cl)cc2)cc1	-1	1	9	3	-11	3	x	x
SMILES	UPR XBP1 act	T cruzi repl	Mdm2-MdmX inh	Beta apoptosis	CSC inhib	UPR CHOP act	Mdm2-MdmX conf	Full FLuc ctr
CN1CCN(c2ccc([N+](=O)[O-])cc2C(=O)c2ccccc2)CC1	-1	0	26	-11	-6	0	x	x
CC(C)(C)c1ccc(CN2C3=NCCCN3c3ccccc32)cc1	1	69*	69*	41	31	3	33	61*
CCOc1ccc(Cn2nnc(-c3ccc(S(C)(=O)=O)cc3)n2)cc1OCC	0	x	16	1	-10	0	x	x
O=C(c1ccccc1)c1ccc(Cn2cc(CCCO)nn2)cc1	-3	-30	22	21	-9	3	x	x
COc1ccc2c(ccc[n+]2CC(=O)c2ccc(C)cc2)c1	-2	32	-18	6	-1	2	x	x
O=C1CN(c2nc(-c3ccccc3)c3cc(Cl)ccc3n2)c2ccccc2N1	22	-10	68*	42	-29	36	1	x
Cc1cc(C)nc(N2C(=O)CC(C(=O)O)NC2=NCCc2c[nH]c3ccccc23)n1 (stereo not drawn)	-2	-10	3	1	-9	0	x	x
CCNC(=O)COc1cccc(C(=O)NCc2ccccc2)c1	-4	0	29	-7	-19	-1	x	x
CC(C)=CC(=O)O[C@H]1[C@@H]2[C@H](C)C(=O)O[C@@H]2C[C@@H](C)[C@@H]2[C@@H](O)CC(=O)[C@]21C	3	17	-18	-4	6	-3	x	x
C=CCc1cccc(/C=N/NC(=O)c2ccc3nc[nH]c3c2)c1O	1	-1	67*	84*	94*	-1	52*	26
COc1cc(C2c3cc4c(cc3C(OC3OC5COC(c6cccs6)OC5C(O)C3O)C3COC(=O)C23)OCO4)cc(OC)c1O (stereo not drawn)	-5	33	94*	94*	101*	3	88*	22
Cc1ccc(NC(=O)CN2C(=O)C3C4C=CC(C4)C3C2=O)cc1S(=O)(=O)N(C)C (stereo not drawn)	-4	-7	17	x	-5	1	x	x
COc1ccc(-n2ncc3c2CC(C)(C)CC3NC(=O)c2cnc(C)cn2)cc1 (stereo not drawn)	-3	-10	0	0	-10	-3	x	x
COC(=O)c1c(NC(=O)c2ccccc2)sc2c1CC(C)(C)NC2(C)C	3	6	42	0	-5	1	x	x
COc1cccc(-c2ccc3ncnc(NCc4cccc(C)c4)c3c2)c1	-3	x	35	-11	45	0	x	x
